Laboratory results taken from ChEMBL document CHEMBL1137767, “2-(3-Aryl-2-propenoyl)-3-methylquinoxaline-1,4-dioxides: a novel cluster of tumor-specific cytotoxins which reverse multidrug resistance” (Bioorg Med Chem, 2009).
Activity calls are given as the source filed them. The calls are words filed in the database; no cut-off is given here.

Columns and labels:
HSC-4 = assay: Cytotoxicity against human HSC4 cells after 48 hrs; type: functional; settings: HSC-4, 48 h
[1] = Cytotoxicity against human HPLF cells after 48 hrs; type: cell-based
[2] = Growth inhibition of human Molt4/C8 cells after 3 days; type: functional, cell-based; settings: MOLT-4, 72 h
Procedure, shortened: (§1)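 Human CEM and Molt 4/C8 T-lymphocytes were grown for three days with or without serial dilutions of the compound. IC50 is the concentration that inhibits cell growth by 50%.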

HSC-2 = assay: Cytotoxicity against human HSC2 cells after 48 hrs; type: functional; settings: HSC-2, 48 h
HL-60 [3] = assay: Cytotoxicity against human HL60 cells after 48 hrs; type: functional; settings: HL-60, 48 h
[4] = target: T1, ATP-dependent translocase ABCB1 (Homo sapiens, UniProt P08183); assay: Reversal of P-glycoprotein-mediated multidrug resistance in human MDR1 gene transfected mouse L5178Y cells assessed as fluorescence activity ratio at 200 uM by rhodamine 123 accumulation assay; type: cell-based
T1 sequence (P08183 whole entry): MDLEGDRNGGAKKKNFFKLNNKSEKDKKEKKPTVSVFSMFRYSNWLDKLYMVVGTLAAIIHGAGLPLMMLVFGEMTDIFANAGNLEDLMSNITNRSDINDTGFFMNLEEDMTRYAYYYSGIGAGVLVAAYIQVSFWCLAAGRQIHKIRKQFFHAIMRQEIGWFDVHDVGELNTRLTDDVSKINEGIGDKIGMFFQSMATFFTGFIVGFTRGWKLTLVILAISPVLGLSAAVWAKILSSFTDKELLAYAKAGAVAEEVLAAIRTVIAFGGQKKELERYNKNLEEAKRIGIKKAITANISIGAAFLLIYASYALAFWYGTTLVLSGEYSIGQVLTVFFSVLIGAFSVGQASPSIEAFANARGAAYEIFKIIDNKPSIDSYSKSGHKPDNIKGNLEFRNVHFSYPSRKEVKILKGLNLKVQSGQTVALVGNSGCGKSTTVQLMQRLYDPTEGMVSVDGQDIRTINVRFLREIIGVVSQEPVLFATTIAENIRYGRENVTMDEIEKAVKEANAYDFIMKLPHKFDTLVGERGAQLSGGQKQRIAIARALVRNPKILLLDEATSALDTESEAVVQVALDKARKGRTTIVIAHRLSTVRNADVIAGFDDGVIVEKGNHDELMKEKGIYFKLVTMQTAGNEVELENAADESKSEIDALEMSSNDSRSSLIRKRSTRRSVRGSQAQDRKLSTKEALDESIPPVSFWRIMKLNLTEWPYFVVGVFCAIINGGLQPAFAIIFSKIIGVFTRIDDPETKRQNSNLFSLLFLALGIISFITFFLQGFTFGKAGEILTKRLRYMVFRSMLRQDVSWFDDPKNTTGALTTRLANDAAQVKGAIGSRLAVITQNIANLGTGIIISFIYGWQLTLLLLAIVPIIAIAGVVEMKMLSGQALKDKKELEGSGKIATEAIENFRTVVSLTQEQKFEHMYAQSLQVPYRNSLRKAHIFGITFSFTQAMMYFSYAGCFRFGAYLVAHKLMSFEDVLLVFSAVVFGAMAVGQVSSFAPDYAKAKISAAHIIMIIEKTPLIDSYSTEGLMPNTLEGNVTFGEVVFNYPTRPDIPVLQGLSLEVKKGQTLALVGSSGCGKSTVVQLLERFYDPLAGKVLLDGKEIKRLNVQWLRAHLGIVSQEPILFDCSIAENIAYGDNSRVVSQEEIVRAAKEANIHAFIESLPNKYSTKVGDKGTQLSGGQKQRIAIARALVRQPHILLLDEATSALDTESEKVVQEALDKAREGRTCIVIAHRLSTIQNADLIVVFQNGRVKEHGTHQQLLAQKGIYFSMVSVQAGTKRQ
Procedure, shortened: (§2)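 Murine L-5178Y lymphoma cells transfected with human MDR1 gene (P-gp-overexpressing), alongside parental cells, treated or untreated with compound; rhodamine 123 accumulation measured by fluorescence; FAR = ratio of fluorescence intensity in treated versus untreated cells, values above 1 taken as MDR reversal.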

[5] = Cytotoxicity against human HGF cells after 48 hrs; type: cell-based
[6] = Cytotoxicity against human HPC cells after 48 hrs; type: cell-based
[7] = target: T1, ATP-dependent translocase ABCB1; assay: Reversal of P-glycoprotein-mediated multidrug resistance in human MDR1 gene transfected mouse L5178Y cells assessed as fluorescence activity ratio at 20 uM by rhodamine 123 accumulation assay; type: cell-based; procedure, shortened: as §2
HSC-3 = assay: Cytotoxicity against human HSC3 cells after 48 hrs; type: functional; settings: HSC-3, 48 h
CCRF-CEM [8] = assay: Growth inhibition of human CEM cells after 3 days; type: functional, cell-based; settings: 72 h; procedure, shortened: as §1
UACC-62 = assay: Growth inhibition of human UACC62 cells at 10 uM; type: functional, cell-based
Procedure, shortened: (§3)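 Human tumor cell line panel (59 lines across leukemia, melanoma, non-small cell lung, colon, CNS, ovarian, renal, prostate, breast) treated at a single 10 uM concentration; growth inhibition recorded per line.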

U-251 = assay: Growth inhibition of human U251 cells at 10 uM; type: functional, cell-based; procedure, shortened: as §3
CCRF-CEM [9] = assay: Growth inhibition of human CCRF-CEM cells at 10 uM; type: functional, cell-based; procedure, shortened: as §3
M14 = assay: Growth inhibition of human M14 cells at 10 uM; type: functional, cell-based; procedure, shortened: as §3
MDA-MB-435 = assay: Growth inhibition of human MDA-MB-435 cells at 10 uM; type: functional, cell-based; procedure, shortened: as §3
PC-3 = assay: Growth inhibition of human PC3 cells at 10 uM; type: functional, cell-based; procedure, shortened: as §3
NCI-H460 = assay: Growth inhibition of human NCI-H460 cells at 10 uM; type: functional, cell-based; procedure, shortened: as §3
OVCAR-4 = assay: Growth inhibition of human OVCAR4 cells at 10 uM; type: functional, cell-based; procedure, shortened: as §3
NCI-H23 = assay: Growth inhibition of human NCI-H23 cells at 10 uM; type: functional, cell-based; procedure, shortened: as §3
T47D = assay: Growth inhibition of human T47D cells at 10 uM; type: functional, cell-based; procedure, shortened: as §3
HCT-116 = assay: Growth inhibition of human HCT116 cells at 10 uM; type: functional, cell-based; procedure, shortened: as §3
Hs-578T = assay: Growth inhibition of human Hs 578T cells at 10 uM; type: functional, cell-based; procedure, shortened: as §3
NCI/ADR-RES = assay: Growth inhibition of human NCI/ADR-RES cells at 10 uM; type: functional, cell-based; procedure, shortened: as §3
SW-620 = assay: Growth inhibition of human SW620 cells at 10 uM; type: functional, cell-based; procedure, shortened: as §3
LOX IMVI = assay: Growth inhibition of human LOXIMVI cells at 10 uM; type: functional, cell-based; procedure, shortened: as §3
A549 = assay: Growth inhibition of human A549 cells at 10 uM; type: functional, cell-based; procedure, shortened: as §3
SF-295 = assay: Growth inhibition of human SF295 cells at 10 uM; type: functional, cell-based; procedure, shortened: as §3
EKVX = assay: Growth inhibition of human EKVX cells at 10 uM; type: functional, cell-based; procedure, shortened: as §3
A498 = assay: Growth inhibition of human A498 cells at 10 uM; type: functional, cell-based; procedure, shortened: as §3
K562 = assay: Growth inhibition of human K562 cells at 10 uM; type: functional, cell-based; procedure, shortened: as §3
RXF 393 = assay: Growth inhibition of human RXF393 cells at 10 uM; type: functional, cell-based; procedure, shortened: as §3
HCT-15 = assay: Growth inhibition of human HCT15 cells at 10 uM; type: functional, cell-based; procedure, shortened: as §3
SNB-75 = assay: Growth inhibition of human SNB75 cells at 10 uM; type: functional, cell-based; procedure, shortened: as §3
OVCAR-3 = assay: Growth inhibition of human OVCAR-3 cells at 10 uM; type: functional, cell-based; procedure, shortened: as §3
IGROV-1 = assay: Growth inhibition of human IGROV1 cells at 10 uM; type: functional, cell-based; procedure, shortened: as §3
NCI-H522 = assay: Growth inhibition of human NCI-H522 cells at 10 uM; type: functional, cell-based; procedure, shortened: as §3
MDA-MB-468 = assay: Growth inhibition of human MDA-MB-468 cells at 10 uM; type: functional, cell-based; procedure, shortened: as §3
HOP-92 = assay: Growth inhibition of human HOP92 cells at 10 uM; type: functional, cell-based; procedure, shortened: as §3
RPMI8266 = assay: Growth inhibition of human […] cells at 10 uM; type: functional, cell-based; procedure, shortened: as §3
MCF7 = assay: Growth inhibition of human MCF7 cells at 10 uM; type: functional, cell-based; procedure, shortened: as §3
UO-31 = assay: Growth inhibition of human UO31 cells at 10 uM; type: functional, cell-based; procedure, shortened: as §3
CAKI-1 = assay: Growth inhibition of human Caki1 cells at 10 uM; type: functional, cell-based; procedure, shortened: as §3
HCC 2998 = assay: Growth inhibition of human HCC2998 cells at 10 uM; type: functional, cell-based; procedure, shortened: as §3
HL-60 [10] = assay: Growth inhibition of human HL60 cells at 10 uM; type: functional, cell-based; procedure, shortened: as §3
OVCAR-8 = assay: Growth inhibition of human OVCAR8 cells at 10 uM; type: functional, cell-based; procedure, shortened: as §3
DU-145 = assay: Growth inhibition of human DU145 cells at 10 uM; type: functional, cell-based; procedure, shortened: as §3

For `Cc1ccc(/C=C/C(=O)c2c(C)[n+]([O-])c3ccccc3[n+]2[O-])cc1`, the CC50 (HSC-4) was 11 µM, the CC50 at 48 h [1] was 23 µM and the IC50 [2] was 8.4 µM. It also gave a CC50 (HSC-2) of 8.4 µM, a CC50 (HL-60 [3]) of 4.1 µM and a Ratio [4] of 27.2. It also gave a CC50 at 48 h [5] of 32 µM, a CC50 at 48 h [6] of 40 µM and a Ratio [7] of 9.79. The CC50 (HSC-3) was 14 µM and the IC50 (CCRF-CEM [8]) was 22.4 µM.

`Cc1c(C(=O)/C=C/c2ccc(Cl)cc2)[n+]([O-])c2ccccc2[n+]1[O-]` gave a CC50 (HSC-4) of 19 µM, a CC50 at 48 h [1] of 12 µM and an IC50 [2] of 7.75 µM. For the same compound, the CC50 (HSC-2) was 13 µM, the CC50 (HL-60 [3]) was 11 µM and the Ratio [4] was 5.97. For the same compound, the CC50 at 48 h [5] was 27 µM, the CC50 at 48 h [6] was 21 µM and the Ratio [7] was 2.63. It also gave a CC50 (HSC-3) of 38 µM and an IC50 (CCRF-CEM [8]) of 16 µM.

For `COc1cc(/C=C/C(=O)c2c(C)[n+]([O-])c3ccccc3[n+]2[O-])cc(OC)c1OC`, the CC50 (HSC-4) was 6.5 µM, the CC50 at 48 h [1] was 33 µM and the IC50 [2] was 5.51 µM. The CC50 (HSC-2) was 7.8 µM, the CC50 (HL-60 [3]) was 1.9 µM and the Ratio [4] was 41.9. The CC50 at 48 h [5] was 35 µM, the CC50 at 48 h [6] was 31 µM and the Ratio [7] was 8.15. The CC50 (HSC-3) was 6.6 µM and the IC50 (CCRF-CEM [8]) was 5.22 µM.

For `COc1ccc(/C=C/C(=O)c2c(C)[n+]([O-])c3ccccc3[n+]2[O-])cc1`, the CC50 (HSC-4) was 11 µM, the “growth inhibition (GI)” value (UACC-62) was “Active” and the CC50 at 48 h [1] was 93 µM. For the same compound, the “growth inhibition (GI)” value (U-251) was “Active”, the “growth inhibition (GI)” value (CCRF-CEM [9]) was “Active” and the “growth inhibition (GI)” value (M14) was “Active”. For the same compound, the “growth inhibition (GI)” value (MDA-MB-435) was “Active”, the IC50 [2] was 25.8 µM and the “growth inhibition (GI)” value (PC-3) was “Active”. For the same compound, the “growth inhibition (GI)” value (NCI-H460) was “Active”, the “growth inhibition (GI)” value (OVCAR-4) was “Active” and the CC50 (HSC-2) was 20 µM. For the same compound, the “growth inhibition (GI)” value (NCI-H23) was “Active”, the “growth inhibition (GI)” value (T47D) was “Active” and the “growth inhibition (GI)” value (HCT-116) was “Active”. The CC50 (HL-60 [3]) was 16 µM, the “growth inhibition (GI)” value (Hs-578T) was “Active” and the “growth inhibition (GI)” value (NCI/ADR-RES) was “Active”. For the same compound, the “growth inhibition (GI)” value (SW-620) was “Active”, the “growth inhibition (GI)” value (LOX IMVI) was “Active” and the Ratio [4] was 31.7. The “growth inhibition (GI)” value (A549) was “Active”, the “growth inhibition (GI)” value (SF-295) was “Active” and the CC50 at 48 h [5] was 52 µM. For the same compound, the “growth inhibition (GI)” value (EKVX) was “Active”, the “growth inhibition (GI)” value (A498) was “Active” and the “growth inhibition (GI)” value (K562) was “Active”. The “growth inhibition (GI)” value (RXF 393) was “Active”, the “growth inhibition (GI)” value (HCT-15) was “Active” and the “growth inhibition (GI)” value (SNB-75) was “Active”. For the same compound, the “growth inhibition (GI)” value (OVCAR-3) was “Active”, the “growth inhibition (GI)” value (IGROV-1) was “Active” and the CC50 at 48 h [6] was 92 µM. The “growth inhibition (GI)” value (NCI-H522) was “Active”, the “growth inhibition (GI)” value (MDA-MB-468) was “Active” and the “growth inhibition (GI)” value (HOP-92) was “Active”. The “growth inhibition (GI)” value (RPMI8266) was “Active”, the “growth inhibition (GI)” value (MCF7) was “Active” and the “growth inhibition (GI)” value (UO-31) was “Active”. The Ratio [7] was 4.25, the “growth inhibition (GI)” value (CAKI-1) was “Active” and the CC50 (HSC-3) was 23 µM. For the same compound, the “growth inhibition (GI)” value (HCC 2998) was “Active”, the “growth inhibition (GI)” value (HL-60 [10]) was “Active” and the “growth inhibition (GI)” value (OVCAR-8) was “Active”. The “growth inhibition (GI)” value (DU-145) was “Active” and the IC50 (CCRF-CEM [8]) was 27.6 µM.

In the case of `Cc1c(C(=O)/C=C/c2ccc(Cl)c(Cl)c2)[n+]([O-])c2ccccc2[n+]1[O-]`, the CC50 (HSC-4) is reported as 15 µM, the CC50 at 48 h [1] is reported as 5.7 µM and the IC50 [2] is reported as 10.1 µM. For the same compound, the CC50 (HSC-2) was 17 µM, the CC50 (HL-60 [3]) was 27 µM and the Ratio [4] was 11.9. It also gave a CC50 at 48 h [5] of 29 µM, a CC50 at 48 h [6] of 13 µM and a Ratio [7] of 4.42. For the same compound, the CC50 (HSC-3) was 84 µM and the IC50 (CCRF-CEM [8]) was 15.4 µM.

With `Cc1c(C(=O)/C=C/c2ccccc2)[n+]([O-])c2ccccc2[n+]1[O-]` the CC50 (HSC-4) was 9.6 µM, the CC50 at 48 h [1] was 35 µM and the IC50 [2] was 6.76 µM. For the same compound, the CC50 (HSC-2) was 8.4 µM, the CC50 (HL-60 [3]) was 4.1 µM and the Ratio [4] was 36.8. For the same compound, the CC50 at 48 h [5] was 32 µM, the CC50 at 48 h [6] was 36 µM and the Ratio [7] was 10.9. The CC50 (HSC-3) was 9.7 µM and the IC50 (CCRF-CEM [8]) was 5.92 µM.
